Assay results published in ChEMBL document CHEMBL3739387, “Discovery and SAR of Novel and Selective Inhibitors of Urokinase Plasminogen Activator (uPA) with an Imidazo[1,2-a]pyridine Scaffold” (J Med Chem, 2015).
Calls of active or inactive are those of the source. The rule behind the calls is not given here.

How the values were obtained:
[1] = molecular target: T1, Urokinase-type plasminogen activator (Homo sapiens, UniProt P00749); assay: Inhibition of human uPA using pyro-Glu-Gly-Arg-pNA as substrate assessed as para-nitroaniline release from substrate measured for 5 mins by spectrophotometric assay
Prothrombin [2] = molecular target: T2, Prothrombin (Homo sapiens, UniProt P00734); assay: Inhibition of human plasma thrombin using pyroGlu-Pro-Arg-pNA-HCl as substrate measured for 5 mins by spectrophotometric assay; type: cell-free
Procedure, shortened: (§1)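 Thrombin from human plasma with pyroGlu-Pro-Arg-pNA (CS-21(66), Km 400 μM) at 415 μM in assay. 50 mM HEPES pH 8.2. pNA release at 405 nm over 5 min at 37 °C, in duplicate.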

[3] = molecular target: T3, Tissue-type plasminogen activator (Homo sapiens, UniProt P00750); assay: Inhibition of recombinant human tPA using H-D-Ile-Pro-L-Arg-pNA-2HCl as substrate measured for 5 mins by spectrophotometric assay
Target sequence in this assay (P00750 whole entry): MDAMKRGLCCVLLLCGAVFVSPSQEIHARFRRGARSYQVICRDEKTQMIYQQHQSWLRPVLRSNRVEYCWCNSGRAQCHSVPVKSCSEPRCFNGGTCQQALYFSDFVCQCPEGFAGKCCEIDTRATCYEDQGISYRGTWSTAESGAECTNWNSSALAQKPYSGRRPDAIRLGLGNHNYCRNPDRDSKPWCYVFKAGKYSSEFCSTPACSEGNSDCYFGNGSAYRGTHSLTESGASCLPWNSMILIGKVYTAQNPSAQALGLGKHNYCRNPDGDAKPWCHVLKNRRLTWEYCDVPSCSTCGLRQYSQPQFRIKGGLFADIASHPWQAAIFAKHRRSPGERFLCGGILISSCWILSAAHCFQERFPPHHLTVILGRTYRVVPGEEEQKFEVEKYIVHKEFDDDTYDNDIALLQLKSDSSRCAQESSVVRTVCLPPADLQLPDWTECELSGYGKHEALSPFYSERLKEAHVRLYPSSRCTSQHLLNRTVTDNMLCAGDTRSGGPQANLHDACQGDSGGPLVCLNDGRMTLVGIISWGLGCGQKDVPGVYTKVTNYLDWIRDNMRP

Coagulation factor X [4] = molecular target: T4, Coagulation factor X (Homo sapiens, UniProt P00742); assay: Inhibition of purified human factor 10a using Suc-Ile-Glu(gammaPip)-GlyArg-pNa-HCl as substrate measured for 5 mins by spectrophotometric assay
T4 sequence (P00742 41-179 limits assumed): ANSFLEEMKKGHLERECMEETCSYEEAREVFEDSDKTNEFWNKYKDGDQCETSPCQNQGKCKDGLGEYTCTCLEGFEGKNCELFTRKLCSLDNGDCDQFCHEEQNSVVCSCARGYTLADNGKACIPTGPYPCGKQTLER
T4 sequence (P00742 235-488 limits assumed): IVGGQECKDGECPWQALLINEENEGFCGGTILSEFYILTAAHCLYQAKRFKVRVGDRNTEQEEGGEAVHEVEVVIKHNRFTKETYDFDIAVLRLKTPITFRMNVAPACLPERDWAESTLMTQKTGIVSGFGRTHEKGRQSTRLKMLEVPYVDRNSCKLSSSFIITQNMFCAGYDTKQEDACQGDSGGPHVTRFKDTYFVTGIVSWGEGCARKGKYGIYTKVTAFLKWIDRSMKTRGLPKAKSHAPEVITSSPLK
Procedure, shortened: (§2)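 Purified human factor Xa, substrate Suc-Ile-Glu(γPip)-Gly-Arg-pNA (CS-11(32)) at 411 μM in assay. HEPES pH 8.2. Read at 405 nm for 5 min at 37 °C, duplicate wells.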

Plasminogen [5] = molecular target: T5, Plasminogen (Homo sapiens, UniProt P00747); assay: Inhibition of human plasma plasmin using pyroGlu-Pro-Arg-pNA-HCl as substrate measured for 5 mins by spectrophotometric assay; type: cell-free
T5 sequence (P00747 97-580 limits assumed): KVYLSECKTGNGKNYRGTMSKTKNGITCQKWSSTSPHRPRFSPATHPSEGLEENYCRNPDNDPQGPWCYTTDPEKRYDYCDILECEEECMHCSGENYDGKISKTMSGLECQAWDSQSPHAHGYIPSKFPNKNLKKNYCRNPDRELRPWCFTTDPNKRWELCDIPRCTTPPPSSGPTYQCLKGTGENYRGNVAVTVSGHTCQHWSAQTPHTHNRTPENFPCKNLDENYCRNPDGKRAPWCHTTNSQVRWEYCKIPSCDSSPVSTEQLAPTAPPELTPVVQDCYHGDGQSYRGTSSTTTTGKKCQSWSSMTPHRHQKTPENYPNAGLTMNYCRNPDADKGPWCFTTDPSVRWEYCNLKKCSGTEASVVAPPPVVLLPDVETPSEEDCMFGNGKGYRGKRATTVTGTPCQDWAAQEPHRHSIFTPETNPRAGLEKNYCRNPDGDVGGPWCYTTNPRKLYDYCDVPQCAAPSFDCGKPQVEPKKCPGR
T5 sequence (P00747 581-810 limits assumed): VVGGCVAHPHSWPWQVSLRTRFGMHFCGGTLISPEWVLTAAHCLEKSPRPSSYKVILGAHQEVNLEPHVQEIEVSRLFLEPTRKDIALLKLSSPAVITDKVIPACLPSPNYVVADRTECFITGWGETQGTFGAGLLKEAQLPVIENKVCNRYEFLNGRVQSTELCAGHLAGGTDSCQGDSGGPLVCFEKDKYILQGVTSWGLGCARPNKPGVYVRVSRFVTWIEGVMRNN
Procedure, shortened: (§3)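 Plasmin purified from human plasma. Substrate pyroGlu-Pro-Arg-pNA (CS-21(66), Km 400 μM) at 400 μM in assay. HEPES pH 7.0, 37 °C, absorbance at 405 nm followed for 5 min, duplicates.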

Plasma kallikrein [6] = molecular target: T6, Plasma kallikrein (Homo sapiens, UniProt P03952); assay: Inhibition of human plasma kallikrein using D-Pro-Phe-Arg-pNA-2HCl as substrate measured for 5 mins by spectrophotometric assay; type: cell-free
T6 sequence (P03952 20-390 limits assumed): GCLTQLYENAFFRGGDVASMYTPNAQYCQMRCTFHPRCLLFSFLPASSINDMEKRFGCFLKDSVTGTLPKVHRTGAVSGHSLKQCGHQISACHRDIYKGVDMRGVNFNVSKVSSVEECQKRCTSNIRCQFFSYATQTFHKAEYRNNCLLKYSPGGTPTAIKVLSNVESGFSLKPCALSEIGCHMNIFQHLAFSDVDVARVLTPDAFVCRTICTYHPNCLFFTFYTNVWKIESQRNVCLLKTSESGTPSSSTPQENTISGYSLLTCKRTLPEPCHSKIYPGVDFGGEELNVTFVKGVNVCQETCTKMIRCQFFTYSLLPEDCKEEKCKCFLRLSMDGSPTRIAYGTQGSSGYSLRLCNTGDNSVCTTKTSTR
T6 sequence (P03952 391-638 limits assumed): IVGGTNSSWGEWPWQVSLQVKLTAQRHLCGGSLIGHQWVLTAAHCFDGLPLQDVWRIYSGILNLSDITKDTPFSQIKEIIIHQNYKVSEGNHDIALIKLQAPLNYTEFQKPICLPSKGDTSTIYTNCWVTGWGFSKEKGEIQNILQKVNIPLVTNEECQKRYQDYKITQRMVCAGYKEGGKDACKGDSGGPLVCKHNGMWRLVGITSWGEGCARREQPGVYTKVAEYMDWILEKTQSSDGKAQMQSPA
Procedure, shortened: (§4)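 Human plasma kallikrein, chromogenic substrate CS-31(02) (Km 269 μM) at 269 μM in assay. 50 mM HEPES at pH 7.4. Absorbance at 405 nm over 5 min at 37 °C, duplicates.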

[7] = Inhibition of bovine pancreatic trypsin using Nalpha-benzoyl-D,L-Arg-pNA-HCl as substrate measured for 5 mins by spectrophotometric assay; parameters: species or system Bos taurus
[8] = molecular target: T7, Coagulation factor VII (Homo sapiens) (UniProt P08709); assay: Inhibition of purified human factor 7a using MeSO2-Cha-Abu-Arg-pNA as substrate at 100 uM measured for 5 mins by spectrophotometric assay
T7 sequence (whole entry): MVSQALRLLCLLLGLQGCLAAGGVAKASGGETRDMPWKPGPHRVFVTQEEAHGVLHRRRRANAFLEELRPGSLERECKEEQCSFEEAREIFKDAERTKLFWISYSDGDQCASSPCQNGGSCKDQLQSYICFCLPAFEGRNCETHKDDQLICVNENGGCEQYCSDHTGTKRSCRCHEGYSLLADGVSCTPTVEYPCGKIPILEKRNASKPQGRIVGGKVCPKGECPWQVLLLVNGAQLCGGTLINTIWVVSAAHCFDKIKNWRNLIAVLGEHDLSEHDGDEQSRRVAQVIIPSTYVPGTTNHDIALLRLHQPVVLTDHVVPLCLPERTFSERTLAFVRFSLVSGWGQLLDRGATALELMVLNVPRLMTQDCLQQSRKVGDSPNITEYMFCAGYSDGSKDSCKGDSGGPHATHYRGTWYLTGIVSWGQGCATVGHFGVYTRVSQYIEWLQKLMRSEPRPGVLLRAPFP
Procedure, shortened: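 Purified human plasma FVIIa with tissue factor (Innovin) present. MeSO2-Cha-Abu-Arg-pNA at 800 μM in assay. Buffer 50 mM HEPES pH 7.5, 100 mM NaCl, 5 mM CaCl2, 0.1% BSA.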

Prothrombin [9] = molecular target: T2, Prothrombin; assay: Inhibition of human plasma thrombin using pyroGlu-Pro-Arg-pNA-HCl as substrate at 100 uM measured for 5 mins by spectrophotometric assay; type: cell-free; procedure, shortened: as §1
[10] = molecular target: T3, Tissue-type plasminogen activator; assay: Inhibition of recombinant human tPA using H-D-Ile-Pro-L-Arg-pNA-2HCl as substrate at 100 uM measured for 5 mins by spectrophotometric assay
Target sequence in this assay (P00750 36-562 limits assumed): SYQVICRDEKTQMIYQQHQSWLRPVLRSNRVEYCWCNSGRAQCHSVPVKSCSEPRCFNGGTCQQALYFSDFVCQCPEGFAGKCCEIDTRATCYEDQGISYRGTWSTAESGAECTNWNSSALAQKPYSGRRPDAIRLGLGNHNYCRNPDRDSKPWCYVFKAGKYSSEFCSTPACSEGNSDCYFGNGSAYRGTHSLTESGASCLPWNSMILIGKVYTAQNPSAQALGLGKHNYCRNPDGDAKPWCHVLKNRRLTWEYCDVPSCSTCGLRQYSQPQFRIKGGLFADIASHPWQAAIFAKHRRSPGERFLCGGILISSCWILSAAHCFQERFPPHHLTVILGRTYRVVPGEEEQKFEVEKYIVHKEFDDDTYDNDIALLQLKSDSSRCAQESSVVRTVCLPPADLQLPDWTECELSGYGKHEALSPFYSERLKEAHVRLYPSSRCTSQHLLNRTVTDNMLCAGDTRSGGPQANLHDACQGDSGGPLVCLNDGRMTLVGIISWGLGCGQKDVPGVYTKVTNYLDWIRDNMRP

Coagulation factor X [11] = molecular target: T4, Coagulation factor X; assay: Inhibition of purified human factor 10a using Suc-Ile-Glu(yPip)-GlyArg-pNa-HCl as substrate at 100 uM measured for 5 mins by spectrophotometric assay; procedure, shortened: as §2
Plasminogen [12] = molecular target: T5, Plasminogen; assay: Inhibition of human plasma plasmin using pyroGlu-Pro-Arg-pNA-HCl as substrate at 100 uM measured for 5 mins by spectrophotometric assay; type: cell-free; procedure, shortened: as §3
Plasma kallikrein [13] = molecular target: T6, Plasma kallikrein; assay: Inhibition of human plasma kallikrein using D-Pro-Phe-Arg-pNA-2HCl as substrate at 100 uM measured for 5 mins by spectrophotometric assay; type: cell-free; procedure, shortened: as §4
Bos taurus = organism: Bos taurus; assay: Inhibition of bovine pancreatic trypsin using Na-benzoyl-D,L-Arg-pNA-HCl as substrate at 100 uM measured for 5 mins by spectrophotometric assay
[14] = molecular target: T1, Urokinase-type plasminogen activator; assay: Reversible inhibition of human uPA using pyro-Glu-Gly-Arg-pNA as substrate assessed as para-nitroaniline release from substrate measured for 5 mins by spectrophotometry based enzyme kinetics assay
[15] = molecular target: T1, Urokinase-type plasminogen activator; assay: Tight binding inhibition of human uPA using pyro-Glu-Gly-Arg-pNA as substrate assessed as para-nitroaniline release from substrate measured for 5 mins by spectrophotometry based enzyme kinetics assay
[16] = molecular target: T1, Urokinase-type plasminogen activator; assay: Slow dissociating inhibition of human uPA using pyro-Glu-Gly-Arg-pNA as substrate assessed as para-nitroaniline release from substrate measured for 5 mins by spectrophotometry based enzyme kinetics assay

CCc1nc2ccccn2c1NCCc1ccc(NC(=N)N)cc1
IC50 [1]: 150 µM

Clc1ccc(OCCNc2cnc3ccccn23)c(Cl)c1
IC50 [1]: 250 µM

CCOC(=O)c1ccc(OC(=O)CCCCCNC(=N)N)cc1 [GABEXATE]
IC50 [1]: 0.431 µM
IC50 (Prothrombin [2]): 0.687 µM
IC50 [3]: 15.4 µM
IC50 (Coagulation factor X [4]): 4.61 µM
IC50 (Plasminogen [5]): 1.55 µM
IC50 (Plasma kallikrein [6]): 1.35 µM
IC50 [7]: 7.12 µM

N=C(N)Nc1ccc(CCNc2cnc3ccccn23)cc1
IC50 [1]: 19.4 µM

N=C(N)Nc1ccc(CNc2c(-c3cc(Cl)cc(Cl)c3)nc3ccccn23)cc1
IC50 [1]: 99.2 µM

N=C(N)Nc1ccc(CNc2c(C3CCNCC3)nc3ccccn23)cc1
IC50 [1]: 250 µM

CCc1ccc(-c2nc3ccccn3c2NCc2ccc(NC(=N)N)cc2)cc1
IC50 [1]: 63.9 µM

CN1CCN(CCNC(=O)c2ccn3c(NCc4ccc(NC(=N)N)cc4)cnc3c2)CC1
IC50 [1]: 0.404 µM
inhibition [8]: 2%
inhibition (Prothrombin [9]): 6.6%
inhibition [10]: 2.8%
inhibition (Coagulation factor X [11]): 12.2%
inhibition (Plasminogen [12]): 0%
inhibition (Plasma kallikrein [13]): 0%
inhibition (Bos taurus): 32%
inhibition [14]: Active
inhibition [15]: Active
inhibition [16]: Active

CCCCNC(=O)c1ccc2nc(-c3cccnc3)c(NCc3ccc(NC(=N)N)cc3)n2c1
IC50 [1]: 60.8 µM

NC[C@H]1CC[C@H](Nc2cnc3ccccn23)CC1
IC50 [1]: 500 µM

COC(=O)c1ccn2c(NCc3ccc(NC(=N)N)cc3)c(-c3cccnc3)nc2c1
IC50 [1]: 15 µM

N=C(N)Nc1ccc(CNc2cnc3cc(C(=O)NCc4ccc(F)cc4)ccn23)cc1
IC50 [1]: 0.254 µM
inhibition [8]: 4.2%
inhibition (Prothrombin [9]): 19.5%
inhibition [10]: 11.9%
inhibition (Coagulation factor X [11]): 45.7%
inhibition (Plasminogen [12]): 8.3%
inhibition (Plasma kallikrein [13]): 0%
inhibition (Bos taurus): 43.2%
inhibition [14]: Active
inhibition [15]: Active
inhibition [16]: Active

N=C(N)Nc1ccc(CNc2c(Cc3cccc(Cl)c3)nc3ccccn23)cc1
IC50 [1]: 18 µM

N=C(N)NCCCCNc1cnc2ccccn12
IC50 [1]: 200 µM

N=C(N)Nc1ccc(CNc2cnc3cc(C(=O)NCCO)ccn23)cc1
IC50 [1]: 0.366 µM
IC50 (Coagulation factor X [4]): 51.6 µM
inhibition [8]: 5%
inhibition (Prothrombin [9]): 4.7%
inhibition [10]: 0%
inhibition (Plasminogen [12]): 15.6%
inhibition (Plasma kallikrein [13]): 0%
inhibition (Bos taurus): 43.3%
inhibition [14]: Active
inhibition [15]: Active
inhibition [16]: Active

Cc1cccn2c(NCc3ccc(NC(=N)N)cc3)c(-c3cccnc3)nc12
IC50 [1]: 27.4 µM

N=C(N)Nc1ccc(CNc2c(-c3cccnc3)nc3ccccn23)cc1
IC50 [1]: 250 µM
inhibition [8]: 0%
inhibition (Prothrombin [9]): 6.6%
inhibition [10]: 9.4%
inhibition (Coagulation factor X [11]): 24.6%
inhibition (Plasminogen [12]): 0%
inhibition (Plasma kallikrein [13]): 0%
inhibition (Bos taurus): 3.3%

N=C(N)Nc1ccc(CNc2c(-c3ccc(F)cc3)nc3ccccn23)cc1
IC50 [1]: 125 µM

N=C(N)Nc1ccc(CNc2cnc3ccccn23)cc1
IC50 [1]: 9.04 µM
IC50 [7]: 115 µM
inhibition [8]: 2.5%
inhibition (Prothrombin [9]): 23%
inhibition [10]: 33.6%
inhibition (Coagulation factor X [11]): 42%
inhibition (Plasminogen [12]): 29.8%
inhibition (Plasma kallikrein [13]): 39.4%

N=C(N)Nc1ccc(CNc2c(-c3cccnc3)nc3ccc(C(N)=O)cn23)cc1
IC50 [1]: 27.3 µM
